Rows were chosen to be rich in hits. Some 2.3% of all compounds tested hit in one or more screens of this group.
T cell HTS: modulators of CD8 T cell-vesicle binding, primary screen, mouse 2C CD8+ T cells, flow cytometry; 2C CD8+ T cell-vesicle binding; stronger effect = lower value; response (vesicle binding), % at 7 µM; actives 0.068% (n = 330,000); AID 2052, 2009;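 active = response, share of CD8 T cells binding vesicles, and their 90th percentile fluorescence all below set limits, cut at about 80% in these data, passing the limit was not always enough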;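 also: values below 100% mean blocked vesicle binding to the CD8+ T cells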
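System: murine 2C transgenic CD8+ T lymphocytes; also added: QL9-loaded Drosophila micro-vesicles; times: binding 1.5 h at 37 °C; measured by: flow cytometry, PE anti-B7-1 (FL2) versus Alexa647 anti-CD8 (FL8), PFA-fixed; control set: Peptide-free naked vesicles (low) and QL9 vesicles with 0.7% DMSO vehicle (high)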
Pemphigus Ab inh: inhibitors of pemphigus antibody binding to DSG3, primary screen, biochemical, bead-based, flow cytometry, scFv-GFP. AID 588358, 2011. DSG3-coupled beads, scFv-anti-DSG3-GFP binding; stronger effect = lower value. Desmoglein-3 (Homo sapiens), P32926. binding (percent of control), % at 10 µM. actives 0.48% (n = 310,000);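 active = binding more than 3 SD below its plate's average and above zero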;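 also: hits lower antibody fragment binding to DSG3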
Mcl-1 Bim block: inhibitors of Bim peptide binding to Mcl-1, primary screen, biochemical, bead-based flow cytometry, multiplex; Bim peptide-Mcl-1 binding; inhibition, % at 10 µM; actives 0.1% (n = 190,000); AID 1009, 2008; in the data active = inhibition above about 40%
Target sequence (Q07820 whole entry, looked up): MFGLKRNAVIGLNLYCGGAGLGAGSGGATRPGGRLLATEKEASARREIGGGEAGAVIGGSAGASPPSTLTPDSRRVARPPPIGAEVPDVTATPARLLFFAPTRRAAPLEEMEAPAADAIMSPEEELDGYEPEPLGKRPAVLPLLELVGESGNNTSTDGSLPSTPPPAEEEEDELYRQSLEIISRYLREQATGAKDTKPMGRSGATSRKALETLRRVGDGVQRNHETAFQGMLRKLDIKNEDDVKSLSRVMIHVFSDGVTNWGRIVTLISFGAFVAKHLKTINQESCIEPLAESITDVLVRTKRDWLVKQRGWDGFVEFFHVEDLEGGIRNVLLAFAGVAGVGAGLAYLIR
Mcl1 Bid PPI: Mcl-1/Bid binding inhibitors, primary screen, biochemical, TR-FRET, 1536-well | AID 1021, 2008 | actives 0.97% (n = 220,000) | Induced myeloid leukemia cell differentiation protein Mcl-1 (Homo sapiens), Q07820 | inhibition, % at 21.7 µM | TR-FRET Mcl-1/Bid-Dy647 peptide binding;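 active = compounds that cut the binding signal by more than half at the single screening dose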;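 also: His-tagged Mcl-1 with europium anti-His antibody binding Bid BH3 peptide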
MCL1 BIM primary: inhibitors of MCL1 binding to BIM-BH3, primary screen, biochemical, fluorescence polarization; GST-MCL1 / FITC-Bim-BH3 fluorescence polarization; inhibition, % at 10.9 µM; actives 0.68% (n = 320,000); AID 2057, 2009;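 active = inhibition above the mean inhibition of all tested compounds plus 3 SD, set per campaign, cut at about 40% in these data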;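 also: higher means more loss of mP so more displacement of Bim peptide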
Mcl1-Noxa inh: Mcl-1/Noxa binding inhibitors, primary screen, biochemical, TR-FRET, 1536-well; Induced myeloid leukemia cell differentiation protein Mcl-1 (Homo sapiens), Q07820; actives 1.5% (n = 220,000); TR-FRET Mcl-1/Noxa peptide binding, 2 h; inhibition, % at 21.7 µM;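 active = compounds that cut the protein-peptide binding signal by more than 50% relative to plate controls in a single-dose test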;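 also: His-tagged Mcl-1 with rhodamine Noxa BH3 peptide and terbium anti-His antibody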
A number is an active result; - = inactive; ? = inconclusive; . = not tested or not shown.

SMILES | T cell HTS | Pemphigus Ab inh | Mcl-1 Bim block | Mcl1 Bid PPI | MCL1 BIM primary | Mcl1-Noxa inh
O=[N+]([O-])c1cc(Cl)c(O)c2ncccc12 | . | - | - | - | . | 70.0
O=C1OCCN1C(=O)[C@H]1[C@H](c2ccc(F)cc2)C(c2ccccc2)=NN1c1ccccc1 | . | - | . | . | . | .
CCN(CC)c1ccc(/C=C2\C(=N)N3N=C(CC(=O)N4CCOCC4)SC3=NC2=O)cc1 | - | ? | . | . | - | .
Cc1cc(=O)oc2cc(OCc3ccc(C(=O)OCC(=O)Nc4ccc(N(C)C)cc4)cc3)ccc12 | . | - | - | 91.9 | . | 95.6
O=C(N/N=C1/C(=O)c2cccc3cccc1c23)c1ccc(Cl)cc1 | - | 61 | - | 88 | 46 | -
CCOC(=O)c1c(NC(=O)c2cc(-c3ccc(Cl)s3)nc3ccccc23)sc(C(N)=O)c1C | - | - | - | 61.0 | - | -
CCOCCCn1c(=NC(=O)c2cccnc2)c(C(=O)OCC)cc2c(=O)n3ccccc3nc21 | - | - | - | - | - | -
O=C(NCCCN1CCCC1=O)NC1CCCCC1 | - | . | 54.0 | - | - | -
COc1cccc(CN(C)C(=O)c2ccc(Oc3ccccc3)cc2)c1OC | - | - | . | . | - | .
O=C(Nc1ccc(-c2nc3ccccc3o2)cc1)c1ccc(N2CCOCC2)c([N+](=O)[O-])c1 | - | - | - | - | - | -
C/C(=N/NC(=O)c1ccccn1)c1ccc(O)cc1 | - | - | . | 96 | - | -
CN1C(=O)/C(=C/c2cc(N=Nc3ccccc3)ccc2O)SC1=S | - | - | - | - | - | 54
Clc1ccc(-n2nnnc2-c2cnc(-c3ccncc3)nc2-c2cccs2)cc1 | - | - | - | - | - | -
O=C(O)C1CC(c2ccccc2)=NO1 (centres undefined) | - | - | - | - | - | -
CC1(C)Cc2c(sc3ncn4c(=S)[nH]nc4c23)CO1 | - | - | - | - | - | 67.1
Cc1ccc(S(=O)(=O)n2cccc2/C=C/[N+](=O)[O-])cc1 | . | - | . | . | . | .
CC(=O)c1ccc(S(=O)(=O)N(C)CC(=O)NCC2CCCCC2)cc1 | - | - | . | . | - | .
Cc1nc2ccc(C(=O)O)cc2c2c1CC(C)S2 (centres undefined) | - | . | - | - | - | 51
CN1C2=CC=CC=CC2=[N+](C)C12C=CC(=[N+]([O-])[O-])C=C2[N+](=O)[O-] (centres undefined) | - | 76 | - | - | - | -
COc1cc(NC(=O)C2CC(c3ccc(Cl)cc3)=NO2)cc(OC)c1OC (centres undefined) | - | 63 | . | . | - | .
CCN(C(=O)COC(=O)c1ccc(=O)n(Cc2ccccc2)n1)C1CCS(=O)(=O)C1 (centres undefined) | . | - | . | . | . | .
CN(C(=O)COC(=O)c1ccc(Cl)c(S(=O)(=O)NCc2ccccc2)c1)C1CCS(=O)(=O)C1 (centres undefined) | . | - | . | . | . | .
COc1cc(OC)c(OC)cc1CN1CCCC(C(=O)N2CCCCC2)C1 (centres undefined) | - | - | - | 53 | - | -
O=C1C=C(c2cc3ccccc3s2)CCC1 | - | - | . | . | - | .
CN1CCN(c2nc(-c3cccnc3)nc3ccccc23)CC1 | - | - | - | - | - | -
SMILES | T cell HTS | Pemphigus Ab inh | Mcl-1 Bim block | Mcl1 Bid PPI | MCL1 BIM primary | Mcl1-Noxa inh
S=C(NC1CCCCC1)N1CCn2cccc2C1c1cccnc1 (centres undefined) | - | - | - | - | - | 63.5
Cc1cc(=O)oc2cc(OCc3ccc(C(=O)OCC(=O)N(C)C4CCS(=O)(=O)C4)cc3)ccc12 (centres undefined) | - | - | . | - | - | -
O=C(O)c1ccccc1C(=O)N1CCN(c2ccccc2)CC1 | - | . | - | - | - | -
O=C(CSc1nc(O)cc(=O)[nH]1)N1CCOCC1 | - | . | . | . | - | .
COc1ccc(O)c(N)c1 | . | . | - | - | . | 89
Cc1ccccc1-c1cc2nc(-c3ccc([N+](=O)[O-])cc3)cc(=O)n2[nH]1 | - | - | - | - | - | -
